Values after ≈ are worked out from the molar mass of the structure shown.

Drawing on ChEMBL document CHEMBL1221233, “4''-O-(omega-Quinolylamino-alkylamino)propionyl derivatives of selected macrolides with the activity against the key erythromycin resistant respiratory pathogens” (2010), this text covers MIC for nine compounds.

Common to all, as to type: functional
For assay [1], the system named is Staphylococcus aureus. In words: Antibacterial activity against inducible resistance to macrolide, licosamide and streptogramin Staphylococcus aureus 90256 by broth microdilution method. The method, boiled down:
(§1)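 Staphylococci were grown on Mueller-Hinton agar and then tested by CLSI-guideline broth microdilution against two-fold serial dilutions of compound. The result was recorded as the minimum inhibitory concentration.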

Assay [2] relates to Streptococcus pneumoniae. In words: Antibacterial activity against efflux-mediated macrolide-resistance Streptococcus pneumoniae Ci137 by broth microdilution method. The method, boiled down:
(§2)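 MIC by CLSI broth microdilution. In the streptococcal medium, 5% horse serum replaced lysed blood. Compounds were tested as two-fold serial dilutions. Strains were first grown on Columbia agar with 5% sheep blood. The MIC was read as the lowest concentration inhibiting growth.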
A general note: Broth dilution looks for growth in wells or tubes with falling amounts of substance.

Assay [3] deals with Streptococcus pneumoniae. The assay can be described thus: Antibacterial activity against inducible resistance to macrolide and constitutive resistance to lincosamide Streptococcus pneumoniae 134 GR M by broth microdilution method. A digest of the protocol:
as §2

The subject of assay [4] is Streptococcus pyogenes. In words: Antibacterial activity against efflux-mediated macrolide-resistance Streptococcus pyogenes 2 Finland by broth microdilution method. The method, boiled down: as §2
In assay [5] the test system is Streptococcus pyogenes. The assay can be described thus: Antibacterial activity against constitutive MLS resistance sStreptococcus pyogenes 166 GR-Micro by broth microdilution method. The method, boiled down:
as §2

Assay [6] concerns Staphylococcus aureus. In words: Antibacterial activity against efflux-mediated macrolide-resistance Staphylococcus aureus PK1 by broth microdilution method. The method, boiled down: as §1
The subject of assay [7] is Haemophilus influenzae. The assay can be described thus: Antibacterial activity against Haemophilus influenzae ATCC 49247 by broth microdilution method. A digest of the protocol:
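MIC by broth microdilution following CLSI guidelines, expressed in units of lg/mL. Twofold dilutions prepared in 96-well plates. H. influenzae grown on Mueller-Hinton chocolate agar before testing.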

Assay [8] deals with Streptococcus pneumoniae. In words: Antibacterial activity against constitutive MLS resistance Streptococcus pneumoniae 58 by broth microdilution method. A digest of the protocol: as §2

In the case of `CC[C@H]1OC(=O)[C@H](C)[C@@H](O[C@H]2C[C@@](C)(OC)[C@@H](OC(=O)CCNCCNc3ccc4c(c3)c(=O)c(C(=O)O)cn4C3CC3)[C@H](C)O2)[C@H](C)[C@@H](O[C@@H]2O[C@H](C)C[C@H](N(C)C)[C@H]2O)[C@](C)(O)C[C@@H](C)CN(C)[C@H](C)[C@H]2OC(=O)O[C@@]21C`, the MIC in assay [1] is 2 µg/mL (≈ 1.79 µM); in assay [2] it was not above 0.125 µg/mL; in assay [3], 0.25 µg/mL (≈ 0.224 µM); in assay [4] it was 0.25 µg/mL (≈ 0.224 µM); in assay [5], not above 0.125 µg/mL; in assay [6] it was 1 µg/mL (≈ 0.896 µM). The figures for the MIC in assay [7] and in assay [8] were 2 µg/mL (≈ 1.79 µM) and 0.25 µg/mL (≈ 0.224 µM), respectively.

In the case of `CC[C@H]1OC(=O)[C@H](C)[C@@H](O[C@H]2C[C@@](C)(OC)[C@@H](OC(=O)CCN(C)CCNc3cc4c(=O)c(C(=O)O)cn(C5CC5)c4cc3Cl)[C@H](C)O2)[C@H](C)[C@@H](O[C@@H]2O[C@H](C)C[C@H](N(C)C)[C@H]2O)[C@](C)(O)C[C@@H](C)CN(C)[C@H](C)[C@H]2OC(=O)O[C@@]21C`, the MIC in assay [1] is 2 µg/mL (≈ 1.72 µM); in assay [2] it was not above 0.125 µg/mL; in assay [3], 2 µg/mL (≈ 1.72 µM); in assay [4], not above 0.125 µg/mL; in assay [5], 1 µg/mL (≈ 0.858 µM); in assay [6], 1 µg/mL (≈ 0.858 µM). The MIC in assay [7] stood at 4 µg/mL (≈ 3.43 µM); in assay [8] it was 1 µg/mL (≈ 0.858 µM).

With `CC[C@H]1OC(=O)[C@H](C)[C@@H](O[C@H]2C[C@@](C)(OC)[C@@H](OC(=O)CCN(C)CCNc3cc4c(cc3F)c(=O)c(C(=O)O)cn4C3CC3)[C@H](C)O2)[C@H](C)[C@@H](O[C@@H]2O[C@H](C)C[C@H](N(C)C)[C@H]2O)[C@](C)(O)C[C@@H](C)CN(C)[C@H](C)[C@H]2OC(=O)O[C@@]21C`, the MIC in assay [1] is 4 µg/mL (≈ 3.48 µM); in assay [2] it was not above 0.125 µg/mL; in assay [3], 2 µg/mL (≈ 1.74 µM); in assay [4] it was not above 0.125 µg/mL; in assay [5], 16 µg/mL (≈ 13.9 µM); in assay [6], 2 µg/mL (≈ 1.74 µM). Besides, the MIC was 8 µg/mL (≈ 6.97 µM) in assay [7] and 1 µg/mL (≈ 0.871 µM) in assay [8].

Consider `CC[C@H]1OC(=O)[C@H](C)[C@@H](O[C@H]2C[C@@](C)(OC)[C@@H](OC(=O)CCN(C)CCNc3ccc4c(c3)c(=O)c(C(=O)O)cn4C3CC3)[C@H](C)O2)[C@H](C)[C@@H](O[C@@H]2O[C@H](C)C[C@H](N(C)C)[C@H]2O)[C@](C)(O)C[C@@H](C)CN(C)[C@H](C)[C@H]2OC(=O)O[C@@]21C`, for which the MIC is 8 µg/mL (≈ 7.08 µM) in assay [1]; not above 0.125 µg/mL in assay [2]; 1 µg/mL (≈ 0.885 µM) in assay [3]; not above 0.125 µg/mL in assay [4]; 0.5 µg/mL (≈ 0.442 µM) in assay [5]; 1 µg/mL (≈ 0.885 µM) in assay [6]. Moreover, the figures for the MIC in assay [7] and in assay [8] were 4 µg/mL (≈ 3.54 µM) and 1 µg/mL (≈ 0.885 µM), respectively.

Regarding `CC[C@H]1OC(=O)[C@H](C)[C@@H](O[C@H]2C[C@@](C)(OC)[C@@H](OC(=O)CCNCCNc3cc4c(=O)c(C(=O)O)cn(C5CC5)c4cc3Cl)[C@H](C)O2)[C@H](C)[C@@H](O[C@@H]2O[C@H](C)C[C@H](N(C)C)[C@H]2O)[C@](C)(O)C[C@@H](C)CN(C)[C@H](C)[C@H]2OC(=O)O[C@@]21C`, the MIC in assay [1] is 1 µg/mL (≈ 0.869 µM); in assay [2], not above 0.125 µg/mL; in assay [3], not above 0.125 µg/mL; in assay [4], not above 0.125 µg/mL; in assay [5], not above 0.125 µg/mL; in assay [6], 0.5 µg/mL (≈ 0.434 µM). In addition, the MIC in assay [7] is 2 µg/mL (≈ 1.74 µM); in assay [8], not above 0.125 µg/mL.

Take `CC[C@H]1OC(=O)[C@H](C)[C@@H](O[C@H]2C[C@@](C)(OC)[C@@H](OC(=O)CCNCCNc3cc4c(cc3F)c(=O)c(C(=O)O)cn4C3CC3)[C@H](C)O2)[C@H](C)[C@@H](O[C@@H]2O[C@H](C)C[C@H](N(C)C)[C@H]2O)[C@](C)(O)C[C@@H](C)CN(C)[C@H](C)[C@H]2OC(=O)O[C@@]21C`: the MIC was 1 µg/mL (≈ 0.882 µM) in assay [1]; not above 0.125 µg/mL in assay [2]; not above 0.125 µg/mL in assay [3]; not above 0.125 µg/mL in assay [4]; not above 0.125 µg/mL in assay [5]; 0.25 µg/mL (≈ 0.22 µM) in assay [6]. The MIC in assay [7] is 2 µg/mL (≈ 1.76 µM); in assay [8] it was not above 0.125 µg/mL.

Take `CC[C@H]1OC(=O)[C@H](C)[C@@H](O[C@H]2C[C@@](C)(OC)[C@@H](O)[C@H](C)O2)[C@H](C)[C@@H](O[C@@H]2O[C@H](C)C[C@H](N(C)C)[C@H]2O)[C@](C)(O)C[C@@H](C)CN(C)[C@H](C)[C@@H](O)[C@]1(C)O` [AZITHROMYCIN]: the MIC in assay [1] was more than 64 µg/mL; in assay [2], 8 µg/mL (≈ 10.7 µM); in assay [3], more than 64 µg/mL; in assay [4] it was 8 µg/mL (≈ 10.7 µM); in assay [5], more than 64 µg/mL; in assay [6], more than 64 µg/mL. Moreover, the MIC in assay [7] was 1 µg/mL (≈ 1.34 µM); in assay [8], more than 64 µg/mL.

As for `CC[C@H]1OC(=O)[C@H](C)[C@@H](O[C@H]2C[C@@](C)(OC)[C@@H](O)[C@H](C)O2)[C@H](C)[C@@H](O[C@@H]2O[C@H](C)C[C@H](N(C)C)[C@H]2O)[C@](C)(OC)C[C@@H](C)C(=O)[C@H](C)[C@@H](O)[C@]1(C)O` [CLARITHROMYCIN], the MIC in assay [1] is more than 64 µg/mL; in assay [2] it was 4 µg/mL (≈ 5.35 µM); in assay [3], more than 64 µg/mL; in assay [4] it was 4 µg/mL (≈ 5.35 µM); in assay [5] it was more than 16 µg/mL; in assay [6], more than 64 µg/mL. Moreover, the figures for the MIC in assay [7] and in assay [8] were 8 µg/mL (≈ 10.7 µM) and more than 16 µg/mL, respectively.

For the compound `CC[C@H]1OC(=O)[C@H](C)C(=O)[C@H](C)[C@@H](O[C@@H]2O[C@H](C)C[C@H](N(C)C)[C@H]2O)[C@](C)(OC)C[C@@H](C)C(=O)[C@H](C)[C@H]2N(CCCCn3cnc(-c4cccnc4)c3)C(=O)O[C@]12C` [TELITHROMYCIN], the MIC in assay [1] was not above 0.125 µg/mL; in assay [2], 0.25 µg/mL (≈ 0.308 µM); in assay [3] it was 0.25 µg/mL (≈ 0.308 µM); in assay [4], 0.5 µg/mL (≈ 0.616 µM); in assay [5] it was 16 µg/mL (≈ 19.7 µM); in assay [6], not above 0.125 µg/mL. Besides, the MIC in assay [7] is 2 µg/mL (≈ 2.46 µM); in assay [8], 0.25 µg/mL (≈ 0.308 µM).
